Assay results: ChEMBL document CHEMBL1147093, “Miltefosine affects lipid metabolism in Leishmania donovani promastigotes” (2007)
Activity calls are given as the source filed them. No cut-off for these calls is given here.

Key:
Leishmania donovani [1] = test: Effect on total membrane fatty acid composition in Leishmania donovani LV9 promastigotes assessed by measuring octadecanoate fatty acid at 10 uM; assay type: functional
Method in brief: (§1)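 Log-phase LV9 wild-type promastigotes were exposed to HePC for 48 h before harvest, in 1 liter of medium 199 at 26°C. Washed whole-cell pellets served as total membranes. Fatty acids were analysed by gas chromatography as methyl esters and expressed as % of total fatty acids (mean ± SD, n = 3).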

Leishmania donovani [2] = test: Effect on total membrane phospholipid composition in wild type Leishmania donovani LV9 assessed as decrease in phosphatidyl choline at 10 uM after 48 hrs; assay type: functional; set-up: scale not given: the % may be the effect or the level left
Method in brief: (§2)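 Wild-type LV9 promastigotes were cultured in 1 liter of supplemented medium 199 at 26°C with shaking. HePC (aqueous) was added 48 h before harvest at late log phase. After TBS washes, the whole-cell pellet was taken as total membranes. Lipids were extracted with chloroform/methanol and phospholipids profiled by HPLC on a PVA-sil column with evaporative light-scattering detection. n = 3.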

Leishmania donovani [3] = test: Effect on total membrane sterol composition in Leishmania donovani LV9 promastigotes assessed by measuring 4,4alpha-Dimethylergosta-8,24(24')-dien-3beta-ol content at 10 uM; assay type: functional
Method in brief: (§3)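 LV9 promastigotes (wild type, 26°C, 1 liter shaken culture) were exposed to HePC for 48 h before harvest. Total membranes were extracted in dichloromethane-methanol 2:1 for 24 h at 4°C, then saponified with 30% KOH/methanol at 80°C for 2 h. Sterols were extracted into hexane, converted to TMS ethers with BSTFA (80°C, 1 h) and analysed by GC-MS with EI at 70 eV. Results are given as % total sterol, n = 3.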

Leishmania donovani [4] = test: Effect on total membrane sterol composition in Leishmania donovani LV9 promastigotes assessed by measuring 4-alpha,14alpha-Dimethylcholesta-8,24-dien-3beta-ol content at 10 uM; assay type: functional; method in brief: as §3
Leishmania donovani [5] = test: Effect on total membrane sterol composition in Leishmania donovani LV9 promastigotes assessed by measuring 24-Methylenedihydrolanosterol content at 10 uM; assay type: functional; set-up: scale not given: the % may be the effect or the level left; method in brief: as §3
Leishmania donovani [6] = test: Effect on total membrane fatty acid composition in Leishmania donovani LV9 promastigotes assessed by measuring 9-octadecenoate fatty acid at 10 uM; assay type: functional; method in brief: as §1
Leishmania donovani [7] = test: Effect on total membrane fatty acid composition in Leishmania donovani LV9 promastigotes assessed by measuring 9-hexadecenoate fatty acid at 10 uM; assay type: functional; method in brief: as §1
Leishmania donovani [8] = test: Effect on total membrane fatty acid composition in Leishmania donovani LV9 promastigotes assessed by measuring dodecanoate fatty acid at 10 uM; assay type: functional; method in brief: as §1
Leishmania donovani [9] = test: Effect on phospholipid composition in HePC-resistant Leishmania donovani at 1 uM; assay type: functional, organism-based
Method in brief: (§4)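 HePC-resistant L. donovani LV9 promastigotes were kept under 40 μM HePC in medium 199 with 10% inactivated FCS, HEPES, adenosine, hemin and gentamicin at 26°C in the dark, then exposed to added HePC. Cells were harvested in late log phase and washed in cold TBS. Lipids from total and plasma-membrane-enriched fractions were extracted with chloroform/methanol. Phospholipids were quantified by HPLC on a PVA-sil column with evaporative light scattering detection.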

Leishmania donovani [10] = test: Effect on total membrane phospholipid composition in wild type Leishmania donovani LV9 assessed as increase in phosphatidyl ethanolamine at 10 uM after 48 hrs; assay type: functional; method in brief: as §2
Leishmania donovani [11] = test: Effect on total membrane sterol composition in Leishmania donovani LV9 promastigotes assessed by measuring ergosta-5,7,22,24(24')-tetraen-3beta-ol content at 10 uM; assay type: functional; method in brief: as §3
Leishmania donovani [12] = test: Effect on total membrane sterol composition in Leishmania donovani LV9 promastigotes assessed by measuring ergosterol content at 10 uM; assay type: functional; method in brief: as §3
Leishmania donovani [13] = test: Effect on phospholipid composition in HePC-resistant Leishmania donovani at 10 uM; assay type: functional, organism-based; method in brief: as §4
Leishmania donovani [14] = test: Effect on total membrane sterol composition in Leishmania donovani LV9 promastigotes assessed by measuring 14-alpha-Methylergosta-5,7,24(24')-trien-3beta-ol content at 10 uM; assay type: functional; method in brief: as §3
Leishmania donovani [15] = test: Effect on total membrane fatty acid composition in Leishmania donovani LV9 promastigotes assessed by measuring tetradecanoate fatty acid at 10 uM; assay type: functional; method in brief: as §1
Leishmania donovani [16] = test: Effect on total membrane sterol composition in Leishmania donovani LV9 promastigotes assessed by measuring 14-alpha-Methylcholesta-8,24-dien-3beta-ol content at 10 uM; assay type: functional; method in brief: as §3
Leishmania donovani [17] = test: Effect on total membrane sterol composition in Leishmania donovani LV9 promastigotes assessed by measuring 4,4alpha-Dimethylcholesta-8,24-dien-3beta-ol content at 10 uM; assay type: functional; method in brief: as §3
Leishmania donovani [18] = test: Effect on total membrane fatty acid composition in Leishmania donovani LV9 promastigotes assessed as decrease in C16 fatty acid content at 10 uM; assay type: functional; set-up: scale not given: the % may be the effect or the level left; method in brief: as §1
Leishmania donovani [19] = test: Effect on total membrane sterol composition in Leishmania donovani LV9 promastigotes assessed by measuring 14-alpha-Methylergosta-8,24(24')-dien-3beta-ol content at 10 uM; assay type: functional; method in brief: as §3
Leishmania donovani [20] = test: Growth inhibition of wild type Leishmania donovani LV9 at 10 uM after 48 hrs; assay type: functional; settings: LV9, 48 h
Method in brief: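 Promastigotes were grown in medium 199 with 10% heat-inactivated FCS, HEPES, adenosine, hemin and gentamicin at 26°C in the dark. HePC was tested at 20, 10, 5, 2.5 and 1.25 μM. Cells were counted microscopically at 24, 48 and 72 h. n = 3.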

Leishmania donovani [21] = test: Effect on total membrane sterol composition in Leishmania donovani LV9 promastigotes assessed by measuring 14-alpha-Methylcholesta-5,7,24-trien-3beta-ol content at 10 uM; assay type: functional; method in brief: as §3
Leishmania donovani [22] = test: Effect on total membrane sterol composition in Leishmania donovani LV9 promastigotes assessed by measuring ergosta-7,24(24')-dien-3beta-ol content at 10 uM; assay type: functional; method in brief: as §3
Leishmania donovani [23] = test: Effect on total membrane sterol composition in Leishmania donovani LV9 promastigotes assessed by measuring ergosta-5,7,24(24')-trien-3beta-ol content at 10 uM; assay type: functional; method in brief: as §3
Leishmania donovani [24] = test: Effect on plasma membrane phospholipid composition in wild type Leishmania donovani LV9 assessed as increase in phosphatidyl ethanolamine at 10 uM after 48 hrs; assay type: functional
Method in brief: (§5)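 Wild-type LV9 promastigotes grown at 26°C with shaking, starting at 10^6/ml in 1 liter of medium 199 with 10% FCS. HePC in aqueous solution was added 48 h before harvest at late log phase. Cells were washed in TBS and lysed by freeze-thaw; a 2,100 × g pellet gave the plasma membrane-enriched fraction. Lipids were extracted with chloroform/methanol and phospholipids analysed by HPLC (PVA-sil column, light-scattering detection). n = 3.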

Leishmania donovani [25] = test: Effect on total membrane sterol composition in Leishmania donovani LV9 promastigotes assessed as reduction in total C24 alkyl sterol content; assay type: functional; set-up: scale not given: the % may be the effect or the level left; method in brief: as §3
Leishmania donovani [26] = test: Effect on plasma membrane phospholipid composition in wild type Leishmania donovani LV9 assessed as decrease in phosphatidyl choline at 10 uM after 48 hrs; assay type: functional; set-up: scale not given: the % may be the effect or the level left; method in brief: as §5
Leishmania donovani [27] = test: Effect on total membrane sterol composition in Leishmania donovani LV9 promastigotes assessed by measuring ergosta-7,22-dien-3beta-ol content at 10 uM; assay type: functional; method in brief: as §3
Leishmania donovani [28] = test: Effect on total membrane sterol composition in Leishmania donovani LV9 promastigotes assessed by measuring 4-alpha,-14alpha-Dimethylergosta-8,24(24')-dien-3beta-ol content at 10 uM; assay type: functional; method in brief: as §3
Leishmania donovani [29] = test: Effect on total membrane sterol composition in Leishmania donovani LV9 promastigotes assessed by measuring total C24 alkyl sterol content at 10 uM; assay type: functional; method in brief: as §3
Leishmania donovani [30] = test: Effect on total membrane sterol composition in Leishmania donovani LV9 promastigotes assessed by measuring stigmasta-7,24(24')-dien-3beta-ol content at 10 uM; assay type: functional; method in brief: as §3
Leishmania donovani [31] = test: Effect on total membrane fatty acid composition in Leishmania donovani LV9 promastigotes assessed by measuring hexadecanoate fatty acid at 10 uM; assay type: functional; method in brief: as §1
Leishmania donovani [32] = test: Effect on total membrane sterol composition in Leishmania donovani LV9 promastigotes assessed by measuring cholesterol content at 10 uM; assay type: functional; method in brief: as §3
Leishmania donovani [33] = test: Effect on total membrane fatty acid composition in Leishmania donovani LV9 promastigotes assessed by measuring unsaturated fatty acids at 10 uM; assay type: functional; method in brief: as §1
Leishmania donovani [34] = test: Effect on total membrane sterol composition in Leishmania donovani LV9 promastigotes assessed by measuring cholesta-5,7,24-trien-3beta-ol content at 10 uM; assay type: functional; method in brief: as §3

## CCCCCCCCCCCCCCCCOP(=O)([O-])OCC[N+](C)(C)C [MILTEFOSINE]
Leishmania donovani [1]
  Activity: 22.33%
Leishmania donovani [2]
  Activity: 42%
Leishmania donovani [3]
  Activity: 0.7%
Leishmania donovani [4]
  Activity: 0.2%
Leishmania donovani [5]
  Activity: 1.4%
Leishmania donovani [6]
  Activity: 34.22%
Leishmania donovani [7]
  Activity: 1.56%
Leishmania donovani [8]
  Activity: 1.84%
Leishmania donovani [9]
  Activity: inactive
Leishmania donovani [10]
  Activity: 19%
Leishmania donovani [11]
  Activity: 1.6%
Leishmania donovani [12]
  Activity: 26.3%
Leishmania donovani [13]
  Activity: inactive
Leishmania donovani [14]
  Activity: 0.3%
Leishmania donovani [15]
  Activity: 3.85%
Leishmania donovani [16]
  Activity: 0.2%
Leishmania donovani [17]
  Activity: 0.2%
Leishmania donovani [18]
  Activity: 41%
Leishmania donovani [19]
  Activity: 0.3%
Leishmania donovani [20]
  inhibition at 10 µM: 66%
Leishmania donovani [21]
  Activity: 0.1%
Leishmania donovani [22]
  Activity: 0.4%
Leishmania donovani [23]
  Activity: 5.1%
Leishmania donovani [24]
  Activity: 25%
Leishmania donovani [25]
  Activity: 43%
Leishmania donovani [26]
  Activity: 47%
Leishmania donovani [27]
  Activity: 0.2%
Leishmania donovani [28]
  Activity: 0.2%
Leishmania donovani [29]
  Activity: 36.6%
Leishmania donovani [30]
  Activity: 0.3%
Leishmania donovani [31]
  Activity: 4.8%
Leishmania donovani [32]
  Activity: 61.2%
Leishmania donovani [33]
  Activity: 52%
Leishmania donovani [34]
  Activity: 3.2%
